Measurements reported in the EternaBench riboswitch data.

System: MS2 coat protein
Assay: apparent Kd, MS2 coat protein; higher = weaker binding; RNA-MaP array; FMN 200 µM where present
Procedure, shortened: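 On Illumina sequencing-chip clusters, designs were transcribed by stalled E. coli RNA polymerase and titrated with SNAP-549-labelled MS2 coat protein (0.7 or 1.5 nM, doubling to 3 µM), without and then with constant ligand, in 100 mM Tris-HCl pH 7.5, 80 mM KCl, 4 mM MgCl2, BSA, DTT, yeast tRNA and Tween-20. Apparent Kd is the median of filtered per-cluster curve fits to green signal normalised to red-channel RNA signal and control-cluster median Fmax.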

[1] = designed as: OFF switch for flavin mononucleotide, no ligand
[2] = ligand present: flavin mononucleotide, designed as: OFF switch for flavin mononucleotide
[3] = designed as: ON switch for flavin mononucleotide, no ligand
[4] = ligand present: flavin mononucleotide, designed as: ON switch for flavin mononucleotide

Sequence | apparent Kd [1] [nM] | apparent Kd [2] [nM] | apparent Kd [3] [nM] | apparent Kd [4] [nM]
UGAUACUGAGAGAAGGUUCAAACUACAUAUUGCAUACAUGAGGAUCACCCAUGUUGGUGAAUAAGAAAGGAUAUUUUACUAUAU | 47 | 32.8 | – | –
UGGUACAUGGGAGGAUAUGGGUUGAUAACAUGAGGAUCACCCAUGUUAAAUAUGCCGAGAGGCAACUAGAAGGCCCAUGUACCU | – | – | 482 | 38.2
CUGUGACGGUGCGCAAGUGGACGUAGAAGGCUCACAUGAGGAUCACCCAUGUGGGCCUGCGAGUGAGAGGAUAUACGUUCGUGC | 5.28 | 5.56 | – | –
CCUUCGUGAGGAUAUCAUAGACAGCUCUCAGAAAUGGUCAAUGAGAAGGCACAUGAGGAUCACCCAUGUGGGUC | 56.3 | 198 | – | –
UUUGUUUAUGUGAGGAUAUACUGUUUGUAUUGAUUGUAGAAGGUACAUGAGGAUCACCCAUGUUUUGUAUUUAU | 18.8 | 19.4 | – | –
CGCACUAUACAUGAGGAUCACCCAUGUUAUUAUGAGAUAGUCAGAAGGCAUUGUUUGUGAAAUUAUGAGGAUAUGAAUAGUGCG | – | – | 146 | 79.3
UAUAUUAUUAUAGGAUAUGGAUAUGAUGCAUAUCCAGAAGGGUGAUUAUAAUAUUUUCUGUACAUGAGGAUCACCCAUGUUUAG | – | – | 134 | 32.5
GGAUUGAAUGAGGAUAUCGUAUUAGGUGUAAUGCGAGAAGGCAUGACAUGAGGAUCACCCAUGUAGUGUGGGUU | 509 | 772 | – | –
ACGGCUGUCAGAGGAUAUGGUUACAUGAGGAUCACCCAUGUCAAGGGUCUAAUUAAGUAUAACUACUAGAAGGCUGAUGGCCUA | 263 | 144 | – | –
GCCAUUGCAUGAGGAUAUGCUCCCGUUUCGGGAGCAGAAGGCAUGUCAUAAGACAUGAGGAUCACCCAUGUAUUUAAGAUGGCA | – | – | 273 | 11.5
AUGCUCGUGUGAGGAUAUGCCGCCGUUUCGGCUGCAGAAGGUGCUACGUUACAUGAGGAUCACCCAUGUCUCUGUUGUUUCGUG | – | – | 24.4 | 25.5
AUCAGCUCGUCAGGAUAUACGUCACUGCUUCAGCAGUGUGGUAAGAUCACAUGAGGAUCACCCAUGUAGAAGGGACGAGCUGAU | 14.1 | 268 | – | –
UUCAUGUGAGGAUAUGCGGCGUCAGGUGGGCCUGUCGCUGAGCAGAAGGCACAUGAGGAUCACCCAUGUGCUCC | 31.7 | 62.5 | – | –
AUGCCUUAUGUAGGAUAUGCAUAGCGUUGCUAUGCAGAAGGACAUGAGGAUCACCCAUGUAUGUAUUCCAUACAUAUCUGGCAU | 26.8 | 343 | – | –
CGCCGCACCGGCCUGCGGCAGGGUCAGGAUAUACAUGAGGAUCACCCAUGUGAACGGUGCCCUAUGUAGAAGGGACGAAAAGAA | 22.8 | 37.5 | – | –
GGACGUGACAUUAACAUGAGGAUCACCCAUGUCAAAAGACAUGAGGAUAUGGAUCCGAAAAGGAUCCAGAAGGCAUGCACGUCC | – | – | 587 | 37.1
ACACAUGAGGAUCACCCAUGUAGCUGACGUCUGCGCCAGCCACAGGAUAUACGGCAACACAAACCGUAGAAGGGUGAUAAACAC | – | – | 114 | 23
GGACCUCCUGAGGAUAUUGUAUCACCUGAUUGAUAAGAAGGCAGAACAUGAGGAUCACCCAUGUGGGUACUCGG | 168 | 145 | – | –
GCAGCGUCUGCAGGAUAUCAGCACGUGUAGUGCUGAGAAGGGCACAUGAGGAUCACCCAUGUGAUCAAUUAAUAGACAUGCUGC | 6.98 | 15.5 | – | –
GUCAUGUCAGGAUAUGCUUAUGAUGAGUGCUCAGACAUGAUGCAGAAGGGACAUGAGGAUCACCCAUGUACUGA | 22.4 | 26.8 | – | –
GUGGUACAUGAGGAUCACCCAUGUGUGGGCGCGUGAGGAUAUGUCCGUACCUGGCGUACGAUAGAAGGCAUGGUGC | – | – | 73.9 | 34.6
CGAUUUACUGAGGAUAUUGCAUCACCCGACUGAUAAGAAGGCAGAACAUGAGGAUCACCCAUGUGGGUACUCAC | 80.5 | 91.1 | – | –
AGCUGUGGCCGAGGAUAUCUAAACCUUCAAACCGAAAUAUAAUCGGACAUGAGGAUCACCCAUGUAGAGAAGGCGGUCUCAGCA | 13.3 | 28.8 | – | –
CCCUGAUCGAGAGGUAGGAGUGGUAGAAGGCGACCGGUGCCAGAUGACAUGAGGAUCACCCAUGUCGAGGAUAUACCACAGAAU | 7.6 | 11.5 | – | –
GAGUGACAUGAGGAUCACCCAUGUGAGGAUAUCGGACGGACCUUGUUGGCUUCCGCCGCGAGAAGGCACAUCGG | 201 | 45 | – | –
GGGCUCGGAGGAUAUACAUGAGGAUCACCCAUGUAGGGCUCGGGUAUUCUCGGGCUCUGUAGAAGGUCGGGCUC | 20.3 | 23.3 | – | –
AAUUUACAUGAGGAUCACCCAUGUGAGGAUAUAUAUAUAUGUUUGUUAUUGCGUGUGUGUAGAAGGCGCGUGAU | 17.6 | 16.3 | – | –
GAGUAGUCAAAAGGAUAUUGAUUAUUGUAGGAUCAAGAAGGUUUUAACAUGAGGAUCACCCAUGUAGGACUAUUCCUGUGUAUC | – | – | 16.6 | 12.2

Sequence | apparent Kd [1] [nM] | apparent Kd [2] [nM] | apparent Kd [3] [nM] | apparent Kd [4] [nM]
AGCAACAUGAGGAUCACCCAUGUUGGUUCGAAAACGGACUCACAGGAUAUGCAACGUGAUCGUUUGCAGAAGGGUGCGUCCUCA | – | – | 18.4 | 28.4
ACAUGGAAUACAGGAUAUGUAAGUUUUAAGUAGAUUGGUUAUUACUUUACAACAGAAGGGUAAUACAUGAGGAUCACCCAUGUA | – | – | 19.1 | 16
CUAGACUUAUCAGGAUAUCAUCGCGUGGAUUAACCCUGUGAUUACAUGAGGAUCACCCAUGUGCUUGAGAAGGGAUUACUAUUU | 28.8 | 114 | – | –
GUUAAACAUGAGGAUCACCCAUGUAAGGAUAUGCUGCGGUCGAGAUGAAGUGAAUGCAGCAGAAGGUACAAUUG | 116 | 99.9 | – | –
UCGCUGCGAGGAUAUACAUGAGGAUCACCCAUGUACGGGUCCGGGUCUUAGUUGAUUGGUAGAAGGCGCAGUGA | 106 | 212 | – | –
GCGCAUUUUAGAUUUAUAUAAUUUUCAGAAGGUGAAUAGUCGACAUGAGGAUCACCCAUGUAUUUCAAGGAUAUGAUUUAGCGC | – | – | 68.6 | 13
GGUCCUCUGGUGAGGAUAUCUACCCAGGCAGCUGGAGAGAAGGCACAUGAGGAUCACCCAUGUAGCAGAAAACC | 9.98 | 17 | – | –
ACAGUUGAAGCAGGAUAUGUACAUGAGGAUCACCCAUGUUGUCUGAGCGACUGGGAGUGCUAGCUACAGAAGGGCUUUACGACC | 12.9 | 77 | – | –
CUCAUCCUUACAGGCUGAGACAUGAGGAUCACCCAUGUAGGGAGAAGGGAGUUGGGCAUCUUGACUCAGGAUAUCCCGAAAGAC | – | – | 733 | 83.7
CUAUGUUAGCAGGAUAUGCCAUUAUUCCUUUUCGCAGAAGGGCUUACAUGAGGAUCACCCAUGUUACAUUUCUU | 12.4 | 17.6 | – | –
GACUACGAGGGAGGAUAUCCUCAUUAAUUUGGUGGAGAAGGCCCUCUACAUGAGGAUCACCCAUGUAUCGCUAUAGUCAGACAU | – | – | 9.92 | 6.95
GUAGAACAUGAGGAUCACCCAUGUGAGGGCGCAUGAGGAUAUGUCCGUACCUAGCAUACGAUAGAAGGCAUGGUGC | – | – | 38.7 | 27.4
ACAUGAGGAUCACCCAUGUAGAAUGAAGAAGGUAGAUACUUGAGGCUCACCCAUGUACAUGGGACUAAGGAUAUUCUAAUAAUU | – | – | 42.7 | 27.7
CCAGGCUUCGAGAAGGACAUGAGGAUCACCCAUGUGCGUGUAAAACAGCCAAAAGGCUGCAUCAUGUAGGAUAUCGGAGUCUGC | 275 | 95.5 | – | –
GGUACUCAAAGAGUACCAAGACGAACAUGAGGAUCACCCAUGUAGGAUAUGCUACUCAAAGAGUAGCAGAAGGACAUGUGCCUA | 17.1 | 107 | – | –
AAAAGACAUGAGGAUCACCCAUGUCAAAACAUAGGAGGAUAUGUCUUGAAAAAAGACUUGACAGAAGGCCUUUGUC | – | – | 17.9 | 15.8
AAAAAAAAAUCUCAGGAUAUAGAUUAUAGAACAUGAGGAUCACCCAUGUAGUGAAAGAAGAAAAACUAGAAGGGAGGAAAAAAAAA | – | – | 100 | 66.6
GUCAGCUCGUGAGGAUAUACAACACUGCUUCGGCAGUUUAUUAAGAUCACAUGAGGAUCACCCAUGUAGAAGGCACGAGCUGAU | 14.4 | 264 | – | –
GGAUCGAAUGUCAGGAUAUGCUGGUCCUUGGAUCAGCAGAAGGGACAUGAGGAUCACCCAUGUGACGACGGUCC | 64.7 | 503 | – | –
UUAGAGGAUUAAGGAUAUGCAGAGAGAUUAUGCGCGUCGCGCACAUGAGGAUCACCCAUGUAAGAGCAGAAGGUAACUAUGAUC | 22.8 | 16.4 | – | –
AUUUUAAAGGGAGGAUAUACAUGAGGAUCACCCAUGUAAACAUGAGGAUCACCCUUGUAAACAAUGUAGAAGGCCUAAAUCUAU | 13 | 16.1 | – | –
GGAUGGGACAGAGGAUAUACGUGCUAGAGAUACUAGCAAAAUUUCCUCACAUGAGGAUCACCCAUGUAGAAGGCUGUCCUAUCG | 15.2 | 513 | – | –
AAAUUUAACGAAGGAUAUGCUGACAUGAGGAUCACCCAUGUGUGCCUUGUGUUACUGAUUAGGUUGCAGAAGGUCGUAUACAUA | 230 | 948 | – | –
GCAGCUAAUGCAGGAUAUCAGCACGUGUAGUGCUGAGAAGGGCACAUGAGGAUCACCCAUGUGAUCAAUUAAUAUUAAUGCUGC | 24.9 | 152 | – | –
CCUGAGUCAGGAUAUUGUACCAGUCUAAAACCAGACUGACCCAAGAAGGGACAUGAGGAUCACCCAUGUGAAAA | 30.2 | 25.5 | – | –
AGUUGUAAACAGAACAUGAGGAUCACCCAUGUGCUCUCGUGUAAGGAUAUACAUUCGUAUGGAAAGUAGAAGGUACUAAUUAUG | – | – | 78.4 | 78.7
UAGCUCUCGGCAGGAUAUCCUGCAUAAUGUCGAGUCCGCGCCCGGACAUGAGGAUCACCCAUGUAGGAGAAGGGCCCACGGGCG | 28 | 32.3 | – | –
